In ChEMBL document CHEMBL1250450, “Well-defined regions of the Plasmodium falciparum reticulocyte binding protein homologue 4 mediate interaction with red blood cell membrane” (J Med Chem, 2010):
Active and inactive are the calls of the source. Residues, ends and D or L forms follow the SMILES beside them.

Tests used:
Homo sapiens [1] = species on record: Homo sapiens; assay: Binding affinity to RBC membrane receptor in human RBC assessed as specific binding activity measured as ratio of specifically bound peptide/added peptide by gamma counter
Procedure, shortened: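 1 × 10^8 healthy-donor RBCs incubated in triplicate with four rising concentrations of 125I-peptide (0-560 nM), with or without unlabeled peptide, then washed in HBS (pH 7.4) and gamma-counted. Specific binding (total minus nonspecific) plotted against added peptide; the slope is the specific binding activity. The HABP cutoff is ≥2%.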

Homo sapiens [2] = species on record: Homo sapiens; assay: Binding affinity to RBC membrane receptor in 150 uU/mL neuraminidase pretreated human RBC relative to untreated RBC
Procedure, shortened: (§1)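 Human RBCs (60% hematocrit) treated 1 h at 37 °C with neuraminidase (150 μU/mL), chymotrypsin (1 mg/mL) or trypsin (1 mg/mL). Standard radiolabeled-peptide binding then run on treated cells at 20% hematocrit. Binding expressed relative to untreated RBCs set as 100%.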

Homo sapiens [3] = species on record: Homo sapiens; assay: Binding affinity to RBC membrane receptor in 1 mg/mL chymotrypsin pretreated human RBC relative to untreated RBC; procedure, shortened: as §1
Homo sapiens [4] = species on record: Homo sapiens; assay: Binding affinity to RBC membrane receptor in 1 mg/mL trypsin pretreated human RBC relative to untreated RBC; procedure, shortened: as §1
Plasmodium falciparum [5] = assay: Antiplasmodial activity against Plasmodium falciparum FCB2 assessed as inhibition of merozoite invasion of human erythrocytes at 200 uM after 18 hrs using hydroethidine staining by flow cytometry; assay type: functional; settings: FCB2, 18 h
Procedure, shortened: (§2)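 Schizont-synchronized P. falciparum FCB-2 cultures incubated in triplicate with peptide (100 and 200 μM) using normal RBCs or, for the neuraminidase line, neuraminidase-treated RBCs. 37 °C for 18 h under 5% O2, 5% CO2, 90% N2. Cells washed with PBS, hydroethidine-labeled, read by flow cytometry (FL2). Inhibition controls were EGTA- and chloroquine-treated infected RBCs; uninfected RBCs served as invasion control.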

Plasmodium falciparum [6] = assay: Antiplasmodial activity against Plasmodium falciparum FCB2 assessed as inhibition of merozoite invasion of neuraminidase pretreated human erythrocytes at 200 uM after 18 hrs using hydroethidine staining by flow cytometry; assay type: functional; procedure, shortened: as §2
[7] = Binding affinity to RBC membrane receptor in human RBC assessed as dissociation constant by gamma counter
Procedure, shortened: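 Saturation assay: 7.5 × 10^7 human RBCs incubated in triplicate with 125I-peptide over 0-2200 nM, with or without 6 nmol unlabeled peptide. Cells washed in HBS and counted by gamma counter. Kd, Hill coefficient and sites per cell came from Hill analysis.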

Homo sapiens [8] = species on record: Homo sapiens; assay: Binding affinity of radio labeled compound to 32 kDa RBC membrane receptor in human RBC cross-linked with bis-(sulfosuccinimidyl)suberate by autoradiography using SDS-PAGE
Procedure, shortened: (§3)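 Radioiodinated peptide (chloramine-T method) incubated with 2.1 × 10^7 human RBCs, then cross-linked with BS3 (1 mg/mL) for 1 h at 4 °C. Reaction stopped with Tris-HCl. Membranes lysed (Tris/NaCl/EDTA/PMSF), mixed with Laemmli buffer, spun 15000g for 15 min, resolved on 12% SDS-PAGE against prestained markers.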

Homo sapiens [9] = species on record: Homo sapiens; assay: Binding affinity of radio labeled compound to 25 kDa RBC membrane receptor in human RBC cross-linked with bis-(sulfosuccinimidyl)suberate by autoradiography using SDS-PAGE; procedure, shortened: as §3
Homo sapiens [10] = species on record: Homo sapiens; assay: Binding affinity of radio labeled compound to 22 kDa RBC membrane receptor in human RBC cross-linked with bis-(sulfosuccinimidyl)suberate by autoradiography using SDS-PAGE; procedure, shortened: as §3
Homo sapiens [11] = species on record: Homo sapiens; assay: Binding affinity of radio labeled compound to 20 kDa RBC membrane receptor in human RBC cross-linked with bis-(sulfosuccinimidyl)suberate by autoradiography using SDS-PAGE; procedure, shortened: as §3
Plasmodium falciparum [12] = assay: Antiplasmodial activity against Plasmodium falciparum FCB2 assessed as inhibition of merozoite invasion of human erythrocytes at 1.9 mg/mL after 18 hrs using hydroethidine staining by flow cytometry; assay type: functional; design: scale not given: the % may be the effect or the level left; procedure, shortened: as §2
Plasmodium falciparum [13] = assay: Antiplasmodial activity against Plasmodium falciparum FCB2 assessed as inhibition of merozoite invasion of human erythrocytes at 1.85 mg/mL after 18 hrs using hydroethidine staining by flow cytometry; assay type: functional; design: scale not given: the % may be the effect or the level left; procedure, shortened: as §2
Plasmodium falciparum [14] = assay: Antiplasmodial activity against Plasmodium falciparum FCB2 assessed as inhibition of merozoite invasion of human erythrocytes at 0.93 mg/mL after 18 hrs using hydroethidine staining by flow cytometry; assay type: functional; design: scale not given: the % may be the effect or the level left; procedure, shortened: as §2

Molecule | Activity (Homo sapiens [1]) | Activity (Homo sapiens [2]) | Activity (Homo sapiens [3]) | Activity (Homo sapiens [4]) | inhibition at 200 µM (Plasmodium falciparum [5]) | inhibition at 200 µM (Plasmodium falciparum [6]) | Kd [7] | Activity (Homo sapiens [8]) | Activity (Homo sapiens [9]) | Activity (Homo sapiens [10]) | Activity (Homo sapiens [11]) | Activity (Plasmodium falciparum [12]) | Activity (Plasmodium falciparum [13]) | Activity (Plasmodium falciparum [14])
CC[C@H](C)[C@H](NC(=O)[C@H](Cc1cnc[nH]1)NC(=O)[C@H](CO)NC(=O)[C@@H]1CCCN1C(=O)[C@H](CCC(N)=O)NC(=O)[C@@H](NC(=O)[C@@H](N)CC(C)C)[C@@H](C)CC)C(=O)N[C@@H](Cc1cnc[nH]1)C(=O)N[C@@H](CC(C)C)C(=O)N[C@@H](Cc1cnc[nH]1)C(=O)N[C@@H](CCCCN)C(=O)N[C@@H](CCSC)C(=O)N[C@@H](CCCCN)C(=O)N[C@@H](CC(C)C)C(=O)N1CCC[C@H]1C(=O)N[C@H](C(=O)N[C@H](C(=O)N[C@@H](CCC(N)=O)C(=O)N[C@@H](CCC(N)=O)C(=O)N[C@@H](CCC(N)=O)C(=O)N[C@@H](Cc1ccc(O)cc1)C(=O)O)[C@H](C)O)[C@@H](C)CC | > 2% | 152% | 209% | 79.4% | 48% | 43% |  |  |  |  |  |  |  | 
H-NILMDEIENYVKKYTESNRI-OH | > 2% | 94.3% | 169% | 220% | 46% | 49% |  |  |  |  |  |  |  | 
H-QEQNRIYNELQNKIKQIKNV-OH | > 2% | 93% | 102% | 32% | 85% | 88% | 880 nM | Active | Active | Active | Active |  |  | 
H-YDKLNEHVINNLYTKSKDSL-OH | > 2% | 312% | 26.3% | 16.7% | 43% | 39% | 480 nM |  |  |  |  |  |  | 
H-QIYKNELKDRIKETQTKINL-OH | > 2% | 128% | 288% | 0.03% | 47% | 49% | 590 nM | Active | Active | Active | Active |  |  | 
O=C(O)CN(CCOCCOCCN(CC(=O)O)CC(=O)O)CC(=O)O [EGTAZIC ACID] |  |  |  |  |  |  |  |  |  |  |  | 90% |  | 
H-NTTETQLNHIKQNINHFKYF-OH | > 2% | 89.5% | 135% | 55.5% | 97% | 97% |  |  |  |  |  |  |  | 
H-KHIVNKIQENFKLNQNKYIH-OH | > 2% | 115% | 132% | 94.1% | 51% | 51% | 590 nM |  |  |  |  |  |  | 
H-LNTILHRNEQTKNATRSYNM-OH | > 2% | 92.2% | 22.5% | 43.9% | 47% | 46% | 850 nM |  |  |  |  |  |  | 
H-KIMQNIQQTTNRLKINIKKIY-OH | > 2% | 129% | 60.1% | 15.2% | 54% | 46% | 750 nM |  |  |  |  |  |  | 
CC[C@H](C)[C@H](NC(=O)[C@H](CC(=O)O)NC(=O)[C@H](CC(=O)O)NC(=O)[C@@H](NC(=O)[C@H](Cc1ccc(O)cc1)NC(=O)[C@H](CCCCN)NC(=O)[C@H](CCCCN)NC(=O)[C@@H](NC(=O)[C@H](CC(N)=O)NC(=O)[C@@H](NC(=O)[C@@H](N)CS)[C@@H](C)O)[C@@H](C)CC)[C@@H](C)O)C(=O)N[C@@H](CS)C(=O)N[C@@H](CC(C)C)C(=O)N[C@@H](CO)C(=O)N[C@H](C(=O)N[C@@H](CCCCN)C(=O)N1CCC[C@H]1C(=O)N[C@@H](CCCCN)C(=O)N[C@@H](C)C(=O)N[C@@H](CC(C)C)C(=O)O)[C@@H](C)CC (H-CTNIKKYTDDICLSIKPKAL-OH) | > 2% | 101% | 52.8% | 172% | 52% | 47% | 870 nM | Active | Active | Active | Active |  |  | 
H-MLSIFQDTKYGKHKNQQILS-OH | > 2% | 200% | 93.2% | 93% | 52% | 42% |  |  |  |  |  |  |  | 
H-LFDYTHLWDNAQFTRTKENI-OH | > 2% | 166% | 31.4% | 24.9% | 50% | 58% | 1200 nM |  |  |  |  |  |  | 
H-CIQIKKKVDELYNIYDQLFK-OH | > 2% | 80.7% | 53.3% | 75.2% | 46% | 50% |  | Active | Active | Active | Active |  |  | 
CCN(CC)CCCC(C)Nc1ccnc2cc(Cl)ccc12 (stereo not drawn) [CHLOROQUINE] |  |  |  |  |  |  |  |  |  |  |  |  | 97% | 96%
H-QEKNTLAQFLYNADIKKYID-OH | > 2% | 110% | 0.01% | 1.01% | 38% | 53% |  | Active | Active | Active | Active |  |  | 
H-YNKNNIKDIYQQFKNIQQQL-OH | > 2% | 153% | 114% | 87% | 46% | 49% | 400 nM | Active | Active | Active | Active |  |  | 
H-LNFTHKTIQQILQQQYKNNT-OH | > 2% | 94.9% | 79.7% | 43% | 45% | 47% | 850 nM |  |  |  |  |  |  | 
